pIC50: −log10 of the molar value.

What is called inhibition is the change of the read-out against control, counted positive when it falls. Usually pIC50 stands for −log10 of the IC50, conventionally taken in molar units.

Data set [1] in a line: Inhibition of sigma receptor at 10 uM. The procedure, abridged: (§1)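 Broad in vitro receptor binding screen at one concentration, 10 μM. Specific binding taken as total minus nonspecific binding with excess unlabeled ligand. […] A reference compound was run concurrently in each assay.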
Data set [2] concerns the target Mu-type opioid receptor (Homo sapiens) (UniProt P35372). Briefly: Inhibition of mu opioid receptor at 10 uM. The procedure, abridged: as §1
Data set [3] addresses T1, Muscarinic acetylcholine receptor M5 (Homo sapiens) (UniProt P08912).
T1 sequence (whole entry): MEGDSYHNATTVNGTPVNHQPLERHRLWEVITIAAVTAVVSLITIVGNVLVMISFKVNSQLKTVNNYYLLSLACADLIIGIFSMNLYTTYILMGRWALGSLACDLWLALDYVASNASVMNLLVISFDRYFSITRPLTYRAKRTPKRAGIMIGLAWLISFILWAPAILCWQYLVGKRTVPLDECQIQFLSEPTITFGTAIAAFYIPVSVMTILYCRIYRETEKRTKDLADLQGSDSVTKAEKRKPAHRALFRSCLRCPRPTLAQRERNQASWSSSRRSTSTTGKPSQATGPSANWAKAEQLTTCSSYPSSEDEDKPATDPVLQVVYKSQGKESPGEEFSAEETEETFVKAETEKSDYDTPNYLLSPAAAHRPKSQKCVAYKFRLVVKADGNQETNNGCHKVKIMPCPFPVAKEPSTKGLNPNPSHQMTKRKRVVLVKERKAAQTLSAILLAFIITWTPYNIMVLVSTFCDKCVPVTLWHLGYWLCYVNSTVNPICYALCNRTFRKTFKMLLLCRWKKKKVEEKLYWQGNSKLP
Briefly: Inhibition of human muscarinic M5 receptor at 10 uM. The procedure, abridged:
as §1

The target in data set [4] is Muscarinic acetylcholine receptor M3 (Homo sapiens) (UniProt P20309). Briefly: Inhibition of human muscarinic M3 receptor at 10 uM. The procedure, abridged:
as §1

Data set [5] addresses T2, Muscarinic acetylcholine receptor M1 (Homo sapiens) (UniProt P11229).
T2 sequence (whole entry): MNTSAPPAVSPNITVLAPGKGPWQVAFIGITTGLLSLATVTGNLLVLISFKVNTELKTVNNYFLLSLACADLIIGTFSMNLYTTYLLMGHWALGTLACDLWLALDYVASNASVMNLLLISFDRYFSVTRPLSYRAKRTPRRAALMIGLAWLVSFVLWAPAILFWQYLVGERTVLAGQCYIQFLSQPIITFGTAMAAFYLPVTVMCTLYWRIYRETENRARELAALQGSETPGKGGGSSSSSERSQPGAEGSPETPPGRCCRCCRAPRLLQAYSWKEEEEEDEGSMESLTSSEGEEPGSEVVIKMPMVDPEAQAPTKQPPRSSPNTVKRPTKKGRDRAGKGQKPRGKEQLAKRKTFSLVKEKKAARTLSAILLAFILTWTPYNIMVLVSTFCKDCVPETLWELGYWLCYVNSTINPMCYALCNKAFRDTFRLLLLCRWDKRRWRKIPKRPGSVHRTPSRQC
Briefly: Inhibition of human muscarinic M1 receptor at 10 uM. The procedure, abridged: as §1

Data set [6] has as its target T3, Muscarinic acetylcholine receptor M4 (Homo sapiens) (UniProt P08173).
T3 sequence (whole entry): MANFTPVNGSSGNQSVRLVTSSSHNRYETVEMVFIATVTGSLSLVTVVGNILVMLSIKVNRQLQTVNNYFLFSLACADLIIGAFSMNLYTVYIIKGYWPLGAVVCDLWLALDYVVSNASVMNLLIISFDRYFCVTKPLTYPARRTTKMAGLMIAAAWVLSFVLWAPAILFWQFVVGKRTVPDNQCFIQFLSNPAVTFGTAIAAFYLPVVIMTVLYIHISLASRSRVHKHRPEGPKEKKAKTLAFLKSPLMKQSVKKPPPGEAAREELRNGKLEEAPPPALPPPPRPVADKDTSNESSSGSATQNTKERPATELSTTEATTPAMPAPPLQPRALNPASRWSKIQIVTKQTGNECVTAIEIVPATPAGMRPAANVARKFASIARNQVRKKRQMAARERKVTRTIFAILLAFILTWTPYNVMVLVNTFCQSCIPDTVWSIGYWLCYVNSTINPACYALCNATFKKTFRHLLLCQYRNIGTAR
Briefly: Inhibition of human muscarinic M4 receptor at 10 uM. The procedure, abridged: as §1

Data set [7] has as its target T4, Muscarinic acetylcholine receptor M2 (Homo sapiens) (UniProt P08172).
T4 sequence (whole entry): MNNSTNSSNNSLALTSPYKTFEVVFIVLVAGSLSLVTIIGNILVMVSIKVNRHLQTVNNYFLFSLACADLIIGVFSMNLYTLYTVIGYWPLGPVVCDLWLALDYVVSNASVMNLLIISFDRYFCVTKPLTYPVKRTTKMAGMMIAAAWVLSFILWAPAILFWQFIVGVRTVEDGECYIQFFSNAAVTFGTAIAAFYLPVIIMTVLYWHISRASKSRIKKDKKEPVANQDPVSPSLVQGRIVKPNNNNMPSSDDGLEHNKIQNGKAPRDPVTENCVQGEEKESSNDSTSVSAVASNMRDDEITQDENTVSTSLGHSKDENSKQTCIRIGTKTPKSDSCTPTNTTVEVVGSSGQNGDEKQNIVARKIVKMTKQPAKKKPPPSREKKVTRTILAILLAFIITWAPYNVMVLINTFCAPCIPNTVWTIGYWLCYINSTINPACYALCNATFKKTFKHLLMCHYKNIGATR
Description: Inhibition of human muscarinic M2 receptor at 10 uM. The procedure, abridged:
as §1

The target of another data set is T5, Cytochrome P450 1A2 (Homo sapiens, UniProt P05177).
T5 sequence (P05177 whole entry): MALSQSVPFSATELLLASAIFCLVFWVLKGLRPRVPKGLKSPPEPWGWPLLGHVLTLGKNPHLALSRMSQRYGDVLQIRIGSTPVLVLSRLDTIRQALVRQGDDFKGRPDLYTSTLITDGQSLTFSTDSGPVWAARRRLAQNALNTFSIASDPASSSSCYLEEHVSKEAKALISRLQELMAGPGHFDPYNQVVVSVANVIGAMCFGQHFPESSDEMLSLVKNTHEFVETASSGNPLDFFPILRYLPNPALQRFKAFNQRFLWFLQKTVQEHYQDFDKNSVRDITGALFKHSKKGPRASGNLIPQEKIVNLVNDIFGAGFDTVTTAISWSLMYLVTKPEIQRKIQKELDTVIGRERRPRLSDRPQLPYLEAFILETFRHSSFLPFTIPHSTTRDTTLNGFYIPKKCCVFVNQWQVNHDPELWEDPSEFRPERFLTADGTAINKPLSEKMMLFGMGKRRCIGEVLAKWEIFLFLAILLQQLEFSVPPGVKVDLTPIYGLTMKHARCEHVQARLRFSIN
Briefly: Inhibition of CYP1A2. The data set is classed as ADME.

For a further data set, the target named is Cytochrome P450 2D6 (Homo sapiens, UniProt P10635). Briefly: Inhibition of CYP2D6. The data set is classed as ADME.
Data set [8] has as its system Rattus norvegicus. Description: Antihyperalgesic activity in L5/L6 SNL Sprague-Dawley rat model of […] model assessed as reversal of thermal hyperalgesia at 30 mg/kg, ip measured after 30 mins. It is filed as functional. The note with it: route intraperitoneal. The procedure, abridged:
(§2)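 Sprague-Dawley rats under halothane had L5 and L6 spinal nerves tightly ligated with 4-0 silk distal to the DRG, then recovered singly housed. Drug given intraperitoneally. Mechanical withdrawal threshold and radiant-heat withdrawal latency of the affected hind paw were measured.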

In data set [9] the test system is Rattus norvegicus. Description: Antiallodynic activity in L5/L6 SNL Sprague-Dawley rat model of […] model assessed as reversal of mechanical force-induced allodynia at 30 mg/kg, ip measured after 30 mins. The data set is classed as functional. To be noted: route intraperitoneal. The procedure, abridged:
as §2

The target of a further data set is Cytochrome P450 2C19 (Homo sapiens, UniProt P33261). Briefly: Inhibition of CYP2C19. The data set is classed as ADME.
In data set [10] the target is Sodium-dependent noradrenaline transporter (Homo sapiens, UniProt P23975). Briefly: Displacement of [3H]nisoxetine from human NET expressed in CHO cells after 120 mins by scintillation counting. It is filed as cell-based. The procedure, abridged:
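Membranes from hNET-transfected CHO cells (20 μg protein) incubated 120 min at 4 °C with 1 nM [3H]nisoxetine in 50 mM Tris-HCl pH 7.4, 120 mM NaCl, 5 mM KCl. Nonspecific binding defined with 1 μM desipramine. Filtered on PEI-soaked GF/B and counted.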
In general terms: Loss of bound radioactivity is the signal in a displacement assay; it reports binding, not function.

Data set [11] in a line: Vasoconstrictive activity in U46619 precontracted human arteries assessed as inhibition of acetylcholine-induced vasorelaxation at 100 uM after 50 mins. It is filed as tissue-based, Artery. The procedure, abridged: (§3)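 Human resistance artery rings (~2 mm) from surgical tissue, wire-mounted in myograph baths of Krebs PSS at 37 °C, gassed with 95% O2/5% CO2. […] Compound given 50 min with or without L-arginine, then U46619 preconstriction and ACh curves (1×10⁻¹⁰ to 1×10⁻⁵ M). Responses as % of maximal U46619 contraction.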

For data set [12], the system named is Hepatocyte. Briefly: Metabolic stability in rat liver hepatocytes assessed as compound turnover after 120 mins. The data set is classed as ADME, cell-based. To be noted: 2 h.
Data set [13] concerns Hepatocyte. Briefly: Metabolic stability in primates liver hepatocytes assessed as compound turnover after 120 mins. To be noted: 2 h. It is filed as ADME, cell-based.
In data set [14] the target is Nitric oxide synthase, inducible (Homo sapiens, UniProt P35228). Description: Inhibition of human iNOS expressed in baculovirus-infected insect sf9 cells assessed as conversion of [3H]-L-arginine to [3H]-L-citrulline preincubated for 15 mins with compound measured after 45 mins by scintillation counting.
A short description of data set [15]: Vasoconstrictive activity in U46619 precontracted human arteries assessed as inhibition of acetylcholine-induced vasorelaxation at 100 uM after 50 mins in presence of L-arginine. The data set is classed as tissue-based, Artery. The procedure, abridged:
as §3

The target in the next data set is Cytochrome P450 2C9 (Homo sapiens, UniProt P11712). Briefly: Inhibition of CYP2C9. The data set is classed as ADME.
Another data set has as its target Cytochrome P450 3A4 (Homo sapiens, UniProt P08684). Briefly: Inhibition of CYP3A4. It is filed as ADME.
For data set [16], the system named is Hepatocyte. Description: Metabolic stability in human liver hepatocytes assessed as compound turnover after 120 mins. The data set is classed as ADME, cell-based. To be noted: 2 h.
Data set [17] in a line: Metabolic stability in dog liver hepatocytes assessed as compound turnover after 120 mins. The data set is classed as ADME, cell-based, Canis lupus familiaris, Hepatocyte. To be noted: 2 h.

Chain of Cytochrome P450 2D6 (P10635 whole entry): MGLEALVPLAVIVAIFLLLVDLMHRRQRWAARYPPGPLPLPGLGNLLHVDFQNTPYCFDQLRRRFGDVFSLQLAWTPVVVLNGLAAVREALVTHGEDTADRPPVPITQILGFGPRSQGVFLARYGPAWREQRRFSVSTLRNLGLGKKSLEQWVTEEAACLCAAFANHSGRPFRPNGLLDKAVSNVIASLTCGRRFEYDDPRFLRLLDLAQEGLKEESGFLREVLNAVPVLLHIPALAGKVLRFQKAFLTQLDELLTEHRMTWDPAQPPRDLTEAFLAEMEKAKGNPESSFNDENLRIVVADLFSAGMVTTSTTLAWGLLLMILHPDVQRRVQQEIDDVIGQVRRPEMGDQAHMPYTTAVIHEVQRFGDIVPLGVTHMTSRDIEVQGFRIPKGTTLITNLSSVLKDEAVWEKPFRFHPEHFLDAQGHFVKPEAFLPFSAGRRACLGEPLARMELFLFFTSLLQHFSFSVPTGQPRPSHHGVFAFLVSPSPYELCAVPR
Chain of Muscarinic acetylcholine receptor M3 (Homo sapiens) (P20309 whole entry, looked up): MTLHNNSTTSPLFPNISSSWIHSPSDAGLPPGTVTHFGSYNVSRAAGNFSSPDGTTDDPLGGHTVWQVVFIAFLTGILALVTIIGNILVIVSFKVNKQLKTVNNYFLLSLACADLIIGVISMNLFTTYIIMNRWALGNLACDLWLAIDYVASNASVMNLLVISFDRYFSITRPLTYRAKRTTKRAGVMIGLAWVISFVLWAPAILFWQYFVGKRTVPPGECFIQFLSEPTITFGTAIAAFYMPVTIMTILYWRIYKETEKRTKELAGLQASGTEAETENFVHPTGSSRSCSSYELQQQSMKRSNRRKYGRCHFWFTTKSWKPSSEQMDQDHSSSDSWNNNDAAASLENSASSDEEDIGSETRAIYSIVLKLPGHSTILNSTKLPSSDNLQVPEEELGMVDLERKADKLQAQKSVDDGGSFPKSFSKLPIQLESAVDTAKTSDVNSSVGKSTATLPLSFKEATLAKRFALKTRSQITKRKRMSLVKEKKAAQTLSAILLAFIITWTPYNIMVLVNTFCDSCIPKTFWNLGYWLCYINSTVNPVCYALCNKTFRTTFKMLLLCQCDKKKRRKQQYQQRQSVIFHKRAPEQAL
Chain of Cytochrome P450 2C19 (P33261 whole entry): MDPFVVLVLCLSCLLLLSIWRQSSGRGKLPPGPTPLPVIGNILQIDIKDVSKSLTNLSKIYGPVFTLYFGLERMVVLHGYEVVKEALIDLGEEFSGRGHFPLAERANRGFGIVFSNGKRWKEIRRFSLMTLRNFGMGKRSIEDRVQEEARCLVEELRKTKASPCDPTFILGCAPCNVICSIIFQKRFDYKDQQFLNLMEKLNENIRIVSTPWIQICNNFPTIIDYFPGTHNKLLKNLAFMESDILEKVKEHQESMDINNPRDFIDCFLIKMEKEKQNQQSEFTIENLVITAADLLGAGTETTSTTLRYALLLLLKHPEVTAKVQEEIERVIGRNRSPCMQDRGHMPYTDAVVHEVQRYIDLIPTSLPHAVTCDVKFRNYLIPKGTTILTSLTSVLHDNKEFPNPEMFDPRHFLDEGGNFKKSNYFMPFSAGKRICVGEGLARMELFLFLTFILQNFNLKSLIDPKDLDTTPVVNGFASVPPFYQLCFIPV
Chain of Mu-type opioid receptor (Homo sapiens) (P35372 whole entry): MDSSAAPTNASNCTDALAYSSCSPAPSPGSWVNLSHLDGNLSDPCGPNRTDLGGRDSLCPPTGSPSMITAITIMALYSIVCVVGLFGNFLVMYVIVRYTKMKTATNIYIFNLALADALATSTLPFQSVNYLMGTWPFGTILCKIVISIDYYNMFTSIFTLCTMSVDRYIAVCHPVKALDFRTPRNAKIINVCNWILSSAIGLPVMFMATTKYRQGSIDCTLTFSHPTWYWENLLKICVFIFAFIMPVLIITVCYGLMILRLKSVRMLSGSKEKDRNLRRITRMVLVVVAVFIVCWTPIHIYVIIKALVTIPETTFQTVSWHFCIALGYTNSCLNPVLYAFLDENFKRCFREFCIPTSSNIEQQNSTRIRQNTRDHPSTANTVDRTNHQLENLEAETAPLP
Chain of Cytochrome P450 3A4 (P08684 whole entry): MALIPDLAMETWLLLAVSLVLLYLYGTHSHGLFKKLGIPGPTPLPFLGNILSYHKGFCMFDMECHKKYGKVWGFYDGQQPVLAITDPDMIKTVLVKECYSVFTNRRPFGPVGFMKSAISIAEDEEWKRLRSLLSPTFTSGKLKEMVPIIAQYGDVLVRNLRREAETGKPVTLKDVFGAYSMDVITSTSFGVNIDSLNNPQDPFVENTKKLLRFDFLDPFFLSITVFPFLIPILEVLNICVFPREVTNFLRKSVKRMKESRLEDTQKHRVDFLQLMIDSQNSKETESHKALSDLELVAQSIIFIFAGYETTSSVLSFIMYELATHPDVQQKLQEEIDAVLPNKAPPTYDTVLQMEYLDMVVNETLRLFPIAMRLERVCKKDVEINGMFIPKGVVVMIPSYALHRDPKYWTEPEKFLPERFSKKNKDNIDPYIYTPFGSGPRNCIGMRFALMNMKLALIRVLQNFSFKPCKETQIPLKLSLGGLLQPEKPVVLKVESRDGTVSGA
Chain of Nitric oxide synthase, inducible (P35228 whole entry): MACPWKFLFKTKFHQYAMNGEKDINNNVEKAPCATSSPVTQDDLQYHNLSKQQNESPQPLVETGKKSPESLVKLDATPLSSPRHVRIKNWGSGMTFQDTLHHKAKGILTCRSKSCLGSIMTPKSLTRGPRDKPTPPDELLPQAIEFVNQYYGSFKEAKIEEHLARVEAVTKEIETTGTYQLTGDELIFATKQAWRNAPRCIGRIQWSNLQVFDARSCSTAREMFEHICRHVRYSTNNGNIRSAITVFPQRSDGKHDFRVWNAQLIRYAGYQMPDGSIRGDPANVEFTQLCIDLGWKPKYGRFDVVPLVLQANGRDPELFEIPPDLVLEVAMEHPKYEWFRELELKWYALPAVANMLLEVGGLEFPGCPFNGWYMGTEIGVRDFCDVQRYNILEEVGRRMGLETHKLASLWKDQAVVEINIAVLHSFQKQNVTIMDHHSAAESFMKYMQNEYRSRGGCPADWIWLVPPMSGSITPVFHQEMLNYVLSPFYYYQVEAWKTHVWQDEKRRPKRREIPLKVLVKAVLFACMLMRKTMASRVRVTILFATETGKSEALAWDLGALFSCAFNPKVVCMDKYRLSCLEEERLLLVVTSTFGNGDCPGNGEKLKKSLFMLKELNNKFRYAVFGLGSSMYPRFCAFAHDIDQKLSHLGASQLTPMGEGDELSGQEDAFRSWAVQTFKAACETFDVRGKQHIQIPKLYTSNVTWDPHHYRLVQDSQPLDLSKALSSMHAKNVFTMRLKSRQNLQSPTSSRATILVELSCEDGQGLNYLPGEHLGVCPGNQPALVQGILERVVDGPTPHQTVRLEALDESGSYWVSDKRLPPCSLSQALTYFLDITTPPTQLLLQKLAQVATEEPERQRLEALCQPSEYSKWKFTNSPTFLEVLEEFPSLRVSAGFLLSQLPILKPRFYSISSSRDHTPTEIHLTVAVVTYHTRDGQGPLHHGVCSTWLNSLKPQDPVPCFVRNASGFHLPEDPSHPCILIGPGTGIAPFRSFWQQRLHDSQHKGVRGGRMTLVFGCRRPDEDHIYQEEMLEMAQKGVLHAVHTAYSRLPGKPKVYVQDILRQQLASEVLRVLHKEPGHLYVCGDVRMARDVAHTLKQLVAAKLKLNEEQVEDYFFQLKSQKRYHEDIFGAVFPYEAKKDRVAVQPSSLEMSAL
Chain of Cytochrome P450 2C9 (P11712 whole entry): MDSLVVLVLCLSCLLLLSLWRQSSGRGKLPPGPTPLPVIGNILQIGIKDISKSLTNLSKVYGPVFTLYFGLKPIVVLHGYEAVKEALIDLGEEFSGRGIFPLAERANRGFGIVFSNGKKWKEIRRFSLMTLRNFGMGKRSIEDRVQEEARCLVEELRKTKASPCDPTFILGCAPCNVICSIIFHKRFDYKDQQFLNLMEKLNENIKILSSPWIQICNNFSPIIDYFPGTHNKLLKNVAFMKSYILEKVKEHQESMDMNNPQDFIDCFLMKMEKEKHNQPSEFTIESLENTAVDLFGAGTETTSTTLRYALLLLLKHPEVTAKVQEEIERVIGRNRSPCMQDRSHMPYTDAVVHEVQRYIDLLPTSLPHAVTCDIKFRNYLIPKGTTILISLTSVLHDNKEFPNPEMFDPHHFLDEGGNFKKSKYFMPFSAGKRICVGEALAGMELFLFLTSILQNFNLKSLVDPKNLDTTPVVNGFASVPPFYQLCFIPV
Chain of Sodium-dependent noradrenaline transporter (P23975 whole entry): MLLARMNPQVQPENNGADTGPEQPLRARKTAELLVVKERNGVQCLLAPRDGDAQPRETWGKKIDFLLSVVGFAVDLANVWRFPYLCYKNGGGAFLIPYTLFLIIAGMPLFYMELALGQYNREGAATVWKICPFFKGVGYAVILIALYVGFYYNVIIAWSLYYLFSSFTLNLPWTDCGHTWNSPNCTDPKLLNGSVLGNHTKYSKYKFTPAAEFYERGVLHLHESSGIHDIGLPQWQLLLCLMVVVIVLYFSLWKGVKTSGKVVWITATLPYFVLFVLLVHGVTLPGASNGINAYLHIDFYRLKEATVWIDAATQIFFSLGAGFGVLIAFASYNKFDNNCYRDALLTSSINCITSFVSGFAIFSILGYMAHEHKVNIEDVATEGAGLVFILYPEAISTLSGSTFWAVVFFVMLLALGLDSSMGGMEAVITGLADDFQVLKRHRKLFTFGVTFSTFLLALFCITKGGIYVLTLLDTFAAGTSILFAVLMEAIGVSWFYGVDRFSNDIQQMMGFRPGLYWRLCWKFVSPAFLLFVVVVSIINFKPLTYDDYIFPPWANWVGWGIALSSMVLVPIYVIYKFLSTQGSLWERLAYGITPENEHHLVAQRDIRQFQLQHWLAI

With `CNC1CCCC(c2c[nH]c3ccc(NC(=N)c4cccs4)cc23)C1` (single isomer, unassigned; (+)), the inhibition in data set [1] stood at 61%; in [2], 53%; in data set [3] it was 87%; in data set [4] it was 88%; in data set [5] it was 80%; in data set [6] it was 93%. The inhibition in data set [7] amounted to 87%.
Regarding `CNC1CCCC(c2c[nH]c3ccc(NC(=N)c4cccs4)cc23)C1.Cl` (single isomer, unassigned; (+)), the IC50 result against Cytochrome P450 1A2 and on Cytochrome P450 2C9 was “Not Active” throughout. Also, the pIC50 against Cytochrome P450 2D6 was 5.29; on Cytochrome P450 2C19, below 4.00; in data set [10] it was 6.00; in [14], 5.17; against Cytochrome P450 3A4, 4.00. Moreover, the Activity is recorded as 96% in the data set with Rattus norvegicus [8], 90% with Rattus norvegicus [9], “Non-toxic” in data set [11] and “Non-toxic” in data set [15]. Moreover, the Stability result (in the data set with Hepatocyte [12]; in the data set with Hepatocyte [13]; in the data set on Hepatocyte [16]; in data set [17]) was “Stable” each time.

For the origin of these results see ChEMBL document CHEMBL2034871, “First-in-class, dual-action, 3,5-disubstituted indole derivatives having human nitric oxide synthase (nNOS) and norepinephrine reuptake inhibitory (NERI) activity for the treatment of neuropathic pain” (J Med Chem, 2012).
